Hits are enriched below; roughly 2.8% of the tested compounds scored in any of these assays.
NPY2 pot ag: human NPY-Y2 potentiation or agonism, primary screen; cells expressing NPY-Y2, potentiator/agonist read-out; AID 1359; activation, % at 3.6 µM; P49146; 220,000 tested, 0.45% active; in the data active = activation above about 27%;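 also: cells stimulated with NPY near EC25 plus isoproterenol at EC100; 0% = vehicle plus submaximal agonist and 100% = vehicle plus saturating agonist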
EP2 modulator: EP2 receptor (human) modulation | P43116 | EP2-expressing cells, cAMP HTRF FRET, PGE2 co-stimulation | induction, % at 25 µM | 260,000 tested, 0.83% active | AID 940;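 active = compounds whose cAMP rise, as percent of the full-agonist control response, exceeds 60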;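 also: rat C6 glioma line stably carrying human EP2 under a CMV promoter; the protocol text gives 20 µM as final concentration; 100% = response of wells given 1 µM PGE2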
NPY-Y1 antag: blocks the human neuropeptide Y Y1 receptor. AID 1040. HEK293-CNG Y1 cells, membrane potential fluorescence; NPY at EC95, then isoproterenol. inhibition, % at 3.6 µM. P25929. 200,000 tested, 1% active;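 active = inhibition above the campaign mean inhibition of all tested compounds plus 3 SD, cut at about 20% in these data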;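 also: 0% = DMSO wells given NPY plus isoproterenol and 100% = isoproterenol alone without NPY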
Target sequence (P25929 whole entry, looked up): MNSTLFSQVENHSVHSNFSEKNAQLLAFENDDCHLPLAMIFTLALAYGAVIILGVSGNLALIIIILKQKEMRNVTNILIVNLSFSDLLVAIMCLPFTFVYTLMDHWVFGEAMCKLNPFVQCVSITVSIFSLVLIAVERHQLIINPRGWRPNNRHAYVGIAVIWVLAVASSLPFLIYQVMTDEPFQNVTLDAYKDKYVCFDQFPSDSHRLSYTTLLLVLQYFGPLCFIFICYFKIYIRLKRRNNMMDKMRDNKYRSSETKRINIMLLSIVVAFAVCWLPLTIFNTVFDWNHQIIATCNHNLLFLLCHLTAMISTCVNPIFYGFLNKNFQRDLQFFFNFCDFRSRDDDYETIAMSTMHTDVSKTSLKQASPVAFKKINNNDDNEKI
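Material: HEK293 cells co-expressing NPY Y1 receptor and cyclic-nucleotide gated channel. Timing: compound incubation 1 h at room temperature, readout 45 min post-stimulation. Signal: fluorescence, membrane potential probe.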
NPY-Y1 PAM-ag: potentiators or agonists of human neuropeptide Y receptor Y1; NPY-Y1 expressing cells, potentiator/agonist activation; activation, % at 3.6 µM; 220,000 tested, 0.37% active; AID 1304; in the data active = activation above about 33%, passing the limit was not always enough;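 also: cells stimulated with NPY at EC10 then isoproterenol at EC100; 0% = low agonist plus stimulus and 100% = saturating agonist plus stimulus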
NPY Y2 blocker: antagonists of human neuropeptide Y receptor Y2; P49146; 140,000 tested, 0.99% active; inhibition, % at 2.7 µM; NPY-Y2 expressing cells, antagonist mode;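 also: 0% = vehicle with agonist challenge and 100% = reference antagonist with challenge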
EP2 antag: EP2 receptor (human) inhibition; P43116; C6 glioma cells expressing human EP2, cAMP TR-FRET; cells stimulated with saturating PGE2; inhibition, % at 25 µM; 260,000 tested, 0.52% active; AID 1422;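 active = percent inhibition above 40 after rounding to a whole number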;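 also: rat C6 glioma host cells with rolipram phosphodiesterase inhibitor present; the protocol text gives 20 µM as final concentration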
EP2 confirm: human EP2 receptor cAMP induction, negative in counter-screens. shares compounds with EP2 modulator. C6 glioma EP2 cells, cAMP HTRF induction; plus low (about EC15) PGE2 agonist. calls only at 20 µM (by protocol). 1,300 tested, 47% active;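 active = cAMP induction above 50% in the main assay while under 30% in all four parallel counter assays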;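 also: rat C6 glioma cells stably expressing human EP2 receptor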
NPY-Y1 ant conf: human NPY-Y1 antagonism, confirmation | shares compounds with NPY-Y1 antag | 1,200 tested, 21% active | HEK293-CNG NPY-Y1, membrane potential fluorescence, cAMP; NPY challenge against isoproterenol-raised cAMP | inhibition, % at 3.6 µM; in the data active = inhibition above about 20%;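 also: 0% = vehicle with agonist plus stimulus and 100% = stimulus alone without agonist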
NPY-Y2 antag ct: human NPY-Y2 antagonism in NPY-Y1 counter-screen; inhibition, % at 3.6 µM; 1,200 tested, 28% active; AID 1255; shares compounds with NPY-Y1 antag; HEK293 NPY-Y2 CNG membrane potential fluorescence; cells given NPY, then isoproterenol;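 also: 0% = DMSO with agonist challenge and 100% = reference antagonist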
* hit, by the source's call; i = inactive; . = no result shown; + = active, no number. Rule as the data show it, unless noted: active = inhibition above about 17%; inactive = the rest.

SMILES	NPY2 pot ag	EP2 modulator	NPY-Y1 antag	NPY-Y1 PAM-ag	NPY Y2 blocker	EP2 antag	EP2 confirm	others
Cn1nc(C(=O)Nc2cccc(C(F)(F)F)c2)c2ccccc2c1=O	-66	16	29*	-50	13	.	.	NPY-Y1 ant conf=17;NPY-Y2 antag ct=9
CN1[C@@H](C(=O)NCc2ccccn2)C[C@@H](c2ccc(F)cc2)NS1(=O)=O	.	-11	.	.	.	.	.
COc1cc(-c2nc(-c3cccc(C(F)(F)F)c3)no2)cc(OC)c1OC	14	72*	-2	-6	0	7	+
Cn1c(CNc2nc3ccccc3n2CCN2CCCCC2)nc2ccccc21	-16	10	7	-44	6	8	.
COn1c(SCc2ccccc2)nc2ccccc2c1=O	-3	42	6	-15	7	7	.
Nc1c(C(=O)NCCN2CCOCC2)c2nc3ccccc3nc2n1-c1ccc2c(c1)OCO2	21	19	-4	-16	-2	7	.
O=C(Nc1cccc(Cl)c1N1CCCCC1)c1ccc2c(c1)OCCO2	-22	74*	-1	-15	4	5	i
COCCn1nnnc1C(c1cc2c(C)ccc(C)c2[nH]c1=O)N1CCc2ccccc2C1 (configuration not stated)	.	-5	.	.	.	14	.
CCOC(=O)c1c(NC(=O)Cc2cccs2)sc(C)c1C	-17	62*	21*	-52	7	11	i	NPY-Y1 ant conf=3;NPY-Y2 antag ct=3
CCc1ccc(Nc2oc(C)cc(=O)c2C(C)=O)cc1	-14	68*	6	-13	-1	24	i
O=C(c1ccc(Br)o1)N(Cc1ccccc1)Cc1ccccc1	-16	54	20*	-14	14	.	+	NPY-Y1 ant conf=7;NPY-Y2 antag ct=5
CCOC1(OCC)C(c2ccc(Cl)cc2)C(C#N)(C#N)C1(OCC)OCC (configuration not stated)	5	33	-7	-6	6	.	.
CCOC(=O)c1cc2sc(C)cc2n1C(C)C(=O)OCC (configuration not stated)	8	65*	-6	-18	0	7	i
O=C(c1nnsc1S(=O)c1ccc(Cl)cc1)N1CCOCC1 (configuration not stated)	-3	-77	8	2	.	21	.
Cn1c(=O)n(CC(=O)Nc2ccccc2N2CCOCC2)c2cccnc21	.	-48	.	.	.	3	.
CCC(=O)c1ccc(OCC(O)CN(CCc2ccccc2)Cc2ccccc2)cc1 (configuration not stated)	-28	13	8	-21	5	14	.
C1=C(c2ccccc2)Nc2ccccc2N=C1c1ccccc1	-6	66*	25*	-19	15	3	+	NPY-Y1 ant conf=18;NPY-Y2 antag ct=10
O=C(NC1CCCCCC1)C1CCN(S(=O)(=O)c2ccc(Cl)cc2)CC1	.	-21	.	.	.	15	.
Cc1cc(C)nc(SCc2ccc(C(=O)N/N=C/c3cccnc3)cc2)n1	-6	-30	1	-5	.	1	.
COc1cccc(-n2c(SCC(=O)N3CCCCC3)nnc2-c2ccncc2)c1	.	-14	.	.	.	8	.
O=C(Nc1cc(C(F)(F)F)ccc1-n1cncn1)c1ccc(-c2ccccc2)cc1	3	66*	3	2	2	6	+
O=C(c1ccco1)N(CCC(c1ccccc1)c1ccco1)Cc1ccc(F)cc1 (configuration not stated)	-44	70*	25*	-21	6	4	+	NPY-Y1 ant conf=13;NPY-Y2 antag ct=13
CCn1c(=O)n(CC(=O)Nc2ccc(N3CCOCC3)cc2)c2cccnc21	.	-9	.	.	.	5	.
O=C1C2C3c4ccccc4C(c4ccccc43)C2c2nc3ccccc3n21 (configuration not stated)	-11	74*	24*	-18	11	13	+
Cn1c(=O)c2c(nc(CN3CCN(c4ccccc4)CC3)n2Cc2ccccc2Cl)n(C)c1=O	2	58	0	6	0	6	i
SMILES	NPY2 pot ag	EP2 modulator	NPY-Y1 antag	NPY-Y1 PAM-ag	NPY Y2 blocker	EP2 antag	EP2 confirm	others
Cc1nn(CC(=O)NC2CCCCC2)c(=O)c2cc3occc3n12	.	-17	.	.	.	5	.
COC(=O)c1cccc(S(=O)(=O)N2CCC(c3nc4ccc(C)cc4[nH]3)CC2)c1	.	-67	.	.	.	14	.
CCOc1ccc(NC(=O)CSc2nnc(CN3CCOCC3)n2C)cc1	.	3	.	.	.	8	.
Cc1cc(O)c(C=O)c2c1C(=O)Oc1c(COC(=O)/C=C/C(=O)O)c(O)c(C(=O)O)c(C)c1O2	.	63*	.	.	.	9	+
CCNC(=S)N/N=C/c1cc(C)n(-c2ccc(Cl)cc2)c1C	-15	23	6	-17	.	24	.
O=C(CSc1nnc(-c2cc3ccccc3cc2O)n1Cc1ccco1)c1ccc(F)cc1	-7	50	-3	6	-1	3	i
Cc1cccc(OCc2nnc(SCC(=O)NC3CCCC3)n2Cc2ccco2)c1C	.	20	.	.	.	7	.
CCC(C)(C)n1nnnc1C(c1ccncc1)N1CCC(Cc2ccccc2)CC1 (configuration not stated)	-24	79*	6	-10	9	3	i
C#CCn1c(S(=O)(=O)Cc2ccccc2Cl)nc(-c2ccccc2)c1-c1ccccc1	-8	72*	2	-19	2	3	+
COc1ccc2c(c1)C(C)=CC(C)(C)N2S(=O)(=O)c1ccc(Br)cc1	-18	69*	55*	-15	.	6	+	NPY-Y1 ant conf=27*;NPY-Y2 antag ct=22*
CCCC/C(=N\NC(=O)c1ccc(Br)o1)c1ccccc1	-6	55	0	7	14	18	i
CCCc1nc2ccccc2n1CC(O)COc1ccccc1C(C)=O (configuration not stated)	.	-39	.	.	.	9	.
CCOC(=O)c1sc(NC(=O)CCN2CCN(C)CC2)c(C(=O)OCC)c1C	6	-46	4	8	.	4	.
c1ccc(-c2nn3c(-c4ccccc4)nnc3s2)cc1	-8	74*	1	4	9	3	+
CCCCOC(=O)Nc1ccc(C(=O)OCCC)cc1	2	10	7	-39	3	6	.
Cc1ccc(OCC(=O)Nc2ccccc2SCC(=O)N2c3ccccc3CC2C)cc1 (configuration not stated)	.	52	.	.	.	8	.
Cc1cc(C)cc(C(=N)c2ccccc2Cc2cccc3ccccc23)c1	.	53	.	.	.	37	i
O=C(Nc1ccccc1-c1nc2ccccc2s1)C1=COCCO1	3	74*	5	-8	7	5	i
CC(=O)N1CCN(C(=S)NC(=O)c2ccc(S(=O)(=O)N3CCOCC3)cc2)CC1	-23	17	5	-32	2	13	.
O=C(O)/C=C/C(O)c1ccc(Cl)cc1 (configuration not stated)	.	79*	.	.	.	13	i

Screens from PubChem BioAssay.
